In test [1] the target is T1, Metabotropic glutamate receptor 2 (Homo sapiens, UniProt Q14416). Put plainly: Positive allosteric modulation of human metabotropic glutamate receptor 2 expressed in CHOK1 cells assessed as cellular impedance at 200 nM incubated for 5mins followed by compound washout in presence of endogenous glutamate levels by RTCA. In kind it is cell-based.
Target sequence in this assay (Q14416 19-872 limits assumed): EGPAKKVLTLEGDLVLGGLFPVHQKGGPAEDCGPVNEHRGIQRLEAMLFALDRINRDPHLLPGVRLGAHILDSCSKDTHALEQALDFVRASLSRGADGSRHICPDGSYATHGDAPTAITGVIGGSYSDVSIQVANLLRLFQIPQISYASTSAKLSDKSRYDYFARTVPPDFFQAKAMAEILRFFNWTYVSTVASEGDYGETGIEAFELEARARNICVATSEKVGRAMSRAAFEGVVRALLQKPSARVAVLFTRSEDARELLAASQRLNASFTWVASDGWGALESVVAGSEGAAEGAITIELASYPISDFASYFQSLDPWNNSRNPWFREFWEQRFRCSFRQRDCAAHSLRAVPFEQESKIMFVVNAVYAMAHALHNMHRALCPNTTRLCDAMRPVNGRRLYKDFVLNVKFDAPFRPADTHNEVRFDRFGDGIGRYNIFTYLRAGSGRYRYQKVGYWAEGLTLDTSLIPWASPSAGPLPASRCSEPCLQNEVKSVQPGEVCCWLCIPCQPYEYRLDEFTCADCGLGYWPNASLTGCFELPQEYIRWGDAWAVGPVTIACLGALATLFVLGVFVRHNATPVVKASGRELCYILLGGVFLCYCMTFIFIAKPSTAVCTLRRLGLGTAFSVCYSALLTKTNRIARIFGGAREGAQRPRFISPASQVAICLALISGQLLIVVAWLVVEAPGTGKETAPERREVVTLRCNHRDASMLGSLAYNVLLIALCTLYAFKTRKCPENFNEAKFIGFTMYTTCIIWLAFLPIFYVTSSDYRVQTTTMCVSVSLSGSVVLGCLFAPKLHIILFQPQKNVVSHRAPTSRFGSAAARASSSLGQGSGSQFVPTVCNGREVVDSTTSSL
The target of test [2] is T1, Metabotropic glutamate receptor 2. In words: Displacement of [3H]-JNJ46281222 from human metabotropic glutamate receptor 2 expressed in CHOK1 cell membranes after 60 mins by microbeta counting analysis. A general note: In a radioligand displacement assay an active substance lowers the binding of a labelled ligand.
Target sequence in this assay (Q14416 whole entry): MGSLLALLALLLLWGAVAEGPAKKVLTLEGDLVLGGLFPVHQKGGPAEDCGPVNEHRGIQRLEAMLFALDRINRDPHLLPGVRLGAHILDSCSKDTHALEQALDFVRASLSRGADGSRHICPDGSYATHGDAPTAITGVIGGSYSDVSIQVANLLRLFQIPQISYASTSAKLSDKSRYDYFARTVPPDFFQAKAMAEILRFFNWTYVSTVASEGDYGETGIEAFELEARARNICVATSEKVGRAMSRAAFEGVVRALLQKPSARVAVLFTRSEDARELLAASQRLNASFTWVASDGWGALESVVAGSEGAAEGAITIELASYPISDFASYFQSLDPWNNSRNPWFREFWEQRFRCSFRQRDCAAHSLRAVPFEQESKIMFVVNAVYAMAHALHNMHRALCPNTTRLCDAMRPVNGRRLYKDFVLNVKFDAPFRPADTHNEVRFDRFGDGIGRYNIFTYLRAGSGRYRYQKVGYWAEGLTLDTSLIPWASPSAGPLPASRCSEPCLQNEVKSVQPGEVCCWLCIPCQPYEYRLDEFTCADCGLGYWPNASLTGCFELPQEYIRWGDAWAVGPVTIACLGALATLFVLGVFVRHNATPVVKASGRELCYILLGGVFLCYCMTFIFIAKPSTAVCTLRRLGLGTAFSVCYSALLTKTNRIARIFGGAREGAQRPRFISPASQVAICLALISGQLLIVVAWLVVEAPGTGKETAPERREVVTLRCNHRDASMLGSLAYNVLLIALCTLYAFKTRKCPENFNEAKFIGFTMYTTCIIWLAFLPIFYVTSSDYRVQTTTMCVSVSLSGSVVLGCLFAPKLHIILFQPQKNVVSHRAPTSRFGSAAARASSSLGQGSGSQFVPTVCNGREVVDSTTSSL
The target is the same in test [3]. In words: Displacement of [3H]JNJ-46281222 from human metabotropic glutamate receptor 2 expressed in CHOK1 cell membranes assessed as residence time measured every 30 sec for 120 mins by scintillation proximity assay. Summed up: (§1)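 For the SPA competition association, CHO-K1_hmGlu2 membranes (20 µg) were pre-coupled 30 min to WGA SPA beads, then mixed with 6 nM [3H]JNJ-46281222, competitor and 1 mM glutamate. Counts were read every 30 s for 120 min at 28°C.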
Target sequence in this assay (Q14416 19-872 limits assumed): as the sequence (Q14416 19-872 limits assumed) above

The target is the same in test [4]. In words: Positive allosteric modulation of human metabotropic glutamate receptor 2 expressed in CHOK1 cell membranes assessed as increase in glutamate-induced [35S]GTPgammaS binding preincubated for 30 mins followed by [35S]GTPgammaS addition measured after 30 mins by Topcount scintillation counting method. The format is functional. On the technique in general: Binding of GTPγS marks nucleotide exchange on a G protein.
Target sequence in this assay (Q14416 whole entry): as the sequence (Q14416 whole entry) above

Test [5] shares this target. Put plainly: Displacement of [3H]JNJ-46281222 from human metabotropic glutamate receptor 2 expressed in CHOK1 cell membranes assessed as dissociation rate constant measured every 30 sec for 120 mins by scintillation proximity assay. Summed up: as §1
Target sequence in this assay (Q14416 19-872 limits assumed): as the sequence (Q14416 19-872 limits assumed) above
Test [6] shares this target. Put plainly: Binding affinity to human metabotropic glutamate receptor 2 expressed in CHOK1 cell membranes by scintillation proximity assay. (In general: Scintillation proximity formats need no separation of bound from free tracer.)
Target sequence in this assay (Q14416 whole entry): as the sequence (Q14416 whole entry) above
Test [7] has the same target. In words: Displacement of [3H]JNJ-46281222 from human metabotropic glutamate receptor 2 expressed in CHOK1 cell membranes assessed as association rate constant measured every 30 sec for 120 mins by scintillation proximity assay. The essentials:
as §1
Target sequence in this assay (Q14416 19-872 limits assumed): as the sequence (Q14416 19-872 limits assumed) above

Test [8] has the same target. Put plainly: Positive allosteric modulation of human metabotropic glutamate receptor 2 expressed in CHOK1 cells assessed as cellular impedance response by label-free xCELLigence assay.
Target sequence in this assay (Q14416 19-872 limits assumed): as above
Test [9] shares this target. Put plainly: Positive allosteric modulation of human metabotropic glutamate receptor 2 expressed in CHOK1 cells assessed as cellular impedance measured for 20 mins with 15 sec time interval followed by 40 mins with 5 mins time interval and subsequently measured with 15 mins time interval in presence of endogenous glutamate levels by RTCA. The format is cell-based. The essentials:
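Whole-cell impedance (Cell Index) in CHO-K1_hmGlu2 cells, 40,000/well, 18 h at 37°C before compound addition. Endogenous glutamate was about 90 µM. […] Three experiments in duplicate.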
Target sequence in this assay (Q14416 whole entry): as the sequence (Q14416 whole entry) above

Test [10] addresses Metabotropic glutamate receptor 6 (Rattus norvegicus) (UniProt P35349). In words: Antagonist activity at rat metabotropic glutamate receptor 6 expressed in CHO cell membranes assessed as inhibition of glutamate-induced [35S]GTPgammaS binding preincubated for 30 mins followed by [35S]GTPgammaS addition measured after 30 mins by Topcount scintillation counting method. In kind it is functional.

For test [11], the target named is T1, Metabotropic glutamate receptor 2. In words: Positive allosteric modulation of human metabotropic glutamate receptor 2 expressed in CHOK1 cells assessed as cellular impedance at 600 nM incubated for 5mins followed by compound washout in presence of endogenous glutamate levels by RTCA. In kind it is cell-based.
Target sequence in this assay (Q14416 19-872 limits assumed): as the sequence (Q14416 19-872 limits assumed) above
For test [12], the target named is Metabotropic glutamate receptor 5 (Homo sapiens) (UniProt P41594). Put plainly: Agonist activity at human metabotropic glutamate receptor 5 expressed in HEK293 cells assessed as induction of Ca2+ internalization after 1 hr by fluo-4-AM dye based fluorescence assay. In kind it is functional, cell-based.
Chain of Metabotropic glutamate receptor 5 (Homo sapiens) (P41594 21-1212 limits assumed): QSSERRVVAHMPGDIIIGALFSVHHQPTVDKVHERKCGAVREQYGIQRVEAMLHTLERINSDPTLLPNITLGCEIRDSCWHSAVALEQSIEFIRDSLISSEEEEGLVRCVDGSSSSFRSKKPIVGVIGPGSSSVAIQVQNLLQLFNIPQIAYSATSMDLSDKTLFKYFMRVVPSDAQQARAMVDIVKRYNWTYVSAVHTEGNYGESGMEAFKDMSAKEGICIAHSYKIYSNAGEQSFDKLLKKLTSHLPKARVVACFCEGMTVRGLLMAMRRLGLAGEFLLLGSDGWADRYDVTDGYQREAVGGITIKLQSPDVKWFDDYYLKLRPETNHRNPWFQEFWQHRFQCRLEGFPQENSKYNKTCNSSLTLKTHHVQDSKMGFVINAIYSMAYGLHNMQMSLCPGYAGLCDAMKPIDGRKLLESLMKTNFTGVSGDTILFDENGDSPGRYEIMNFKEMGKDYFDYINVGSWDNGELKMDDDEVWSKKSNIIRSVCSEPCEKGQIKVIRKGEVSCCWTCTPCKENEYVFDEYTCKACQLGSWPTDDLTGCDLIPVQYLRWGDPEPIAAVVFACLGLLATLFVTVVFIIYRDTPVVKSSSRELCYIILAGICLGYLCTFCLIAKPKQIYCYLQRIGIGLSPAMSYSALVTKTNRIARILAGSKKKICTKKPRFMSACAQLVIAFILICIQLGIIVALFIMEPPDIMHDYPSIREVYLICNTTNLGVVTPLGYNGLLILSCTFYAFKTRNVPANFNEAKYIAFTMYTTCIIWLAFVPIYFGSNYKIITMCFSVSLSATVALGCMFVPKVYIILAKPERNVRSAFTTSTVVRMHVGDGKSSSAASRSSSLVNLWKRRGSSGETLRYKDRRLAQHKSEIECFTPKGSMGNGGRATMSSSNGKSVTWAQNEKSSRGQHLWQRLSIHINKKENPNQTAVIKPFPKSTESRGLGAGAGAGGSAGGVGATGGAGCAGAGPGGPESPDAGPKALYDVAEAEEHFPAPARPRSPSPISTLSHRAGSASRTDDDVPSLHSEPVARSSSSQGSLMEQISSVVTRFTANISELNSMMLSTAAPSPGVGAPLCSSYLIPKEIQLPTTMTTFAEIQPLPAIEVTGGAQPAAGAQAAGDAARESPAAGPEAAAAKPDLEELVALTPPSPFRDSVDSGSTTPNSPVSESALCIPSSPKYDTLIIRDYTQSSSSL
Test [13] shares this target. In words: Positive allosteric modulation of human metabotropic glutamate receptor 5 expressed in HEK293 cells assessed as induction of Ca2+ […] after 1 hr in the presence of glutamate by fluo-4-AM dye based fluorescence assay. In kind it is functional, cell-based.
The target in test [14] is Metabotropic glutamate receptor 6 (Rattus norvegicus) (UniProt P35349). Put plainly: Agonist activity at rat metabotropic glutamate receptor 6 expressed in CHO cell membranes assessed as increase in [35S]GTPgammaS binding preincubated for 30 mins followed by [35S]GTPgammaS addition measured after 30 mins by Topcount scintillation counting method. The format is functional.

Test [15] concerns the target Metabotropic glutamate receptor 4 (Homo sapiens) (UniProt Q14833). In words: Agonist activity at human metabotropic glutamate receptor 4 assessed as increase in [35S]GTPgammaS binding preincubated for 30 mins followed by [35S]GTPgammaS addition measured after 30 mins by Topcount scintillation counting method. In kind it is functional.
Test [16] deals with Metabotropic glutamate receptor 8 (Homo sapiens) (UniProt O00222). In words: Antagonist activity at human metabotropic glutamate receptor 8 expressed in HEK293 cells assessed as inhibition of glutamate-induced Ca2+ internalization after 1 hr by fluo-4-AM dye based fluorescence assay. In kind it is functional, cell-based.
For test [17] the target is unchanged. In words: Agonist activity at human metabotropic glutamate receptor 8 expressed in HEK293 cells assessed as induction of Ca2+ internalization after 1 hr by fluo-4-AM dye based fluorescence assay. In kind it is functional, cell-based.
The target of test [18] is Metabotropic glutamate receptor 3 (Homo sapiens) (UniProt Q14832). Put plainly: Agonist activity at human metabotropic glutamate receptor 3 expressed in HEK293 cells assessed as induction of Ca2+ internalization after 1 hr by fluo-4-AM dye based fluorescence assay. In kind it is functional, cell-based.
Chain of Metabotropic glutamate receptor 3 (Homo sapiens) (Q14832 23-879 limits assumed): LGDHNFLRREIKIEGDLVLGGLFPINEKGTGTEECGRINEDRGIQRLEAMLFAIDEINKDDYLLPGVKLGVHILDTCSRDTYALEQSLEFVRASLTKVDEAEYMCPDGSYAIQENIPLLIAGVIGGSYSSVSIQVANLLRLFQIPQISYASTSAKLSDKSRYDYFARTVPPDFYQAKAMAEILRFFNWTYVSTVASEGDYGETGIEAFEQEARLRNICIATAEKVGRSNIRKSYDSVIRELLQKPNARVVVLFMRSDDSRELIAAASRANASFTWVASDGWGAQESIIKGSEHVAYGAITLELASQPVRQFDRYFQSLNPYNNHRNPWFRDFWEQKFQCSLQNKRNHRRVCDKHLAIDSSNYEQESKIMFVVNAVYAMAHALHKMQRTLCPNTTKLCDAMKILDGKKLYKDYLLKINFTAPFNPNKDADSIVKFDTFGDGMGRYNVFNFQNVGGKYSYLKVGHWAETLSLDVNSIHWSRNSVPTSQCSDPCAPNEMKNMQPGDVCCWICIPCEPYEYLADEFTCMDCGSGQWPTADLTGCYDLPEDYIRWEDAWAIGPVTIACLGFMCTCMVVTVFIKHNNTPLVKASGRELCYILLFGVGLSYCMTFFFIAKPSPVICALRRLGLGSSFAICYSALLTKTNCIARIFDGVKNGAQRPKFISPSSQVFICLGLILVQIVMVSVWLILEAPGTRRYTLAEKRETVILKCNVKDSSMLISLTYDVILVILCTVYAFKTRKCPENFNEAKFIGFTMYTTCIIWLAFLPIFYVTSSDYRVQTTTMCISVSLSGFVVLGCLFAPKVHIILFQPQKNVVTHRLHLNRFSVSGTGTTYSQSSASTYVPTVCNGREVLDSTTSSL
Test [19] addresses Metabotropic glutamate receptor 1 (Homo sapiens) (UniProt Q13255). In words: Agonist activity at human metabotropic glutamate receptor 1 expressed in HEK293 cells assessed as induction of Ca2+ internalization after 1 hr by fluo-4-AM dye based fluorescence assay. In kind it is functional, cell-based.
In test [20] the target is Metabotropic glutamate receptor 5 (Homo sapiens) (UniProt P41594). In words: Antagonist activity at human metabotropic glutamate receptor 5 expressed in HEK293 cells assessed as inhibition of glutamate-induced Ca2+ internalization after 1 hr by fluo-4-AM dye based fluorescence assay. In kind it is functional, cell-based.
In test [21] the target is Metabotropic glutamate receptor 7 (Homo sapiens) (UniProt Q14831). Put plainly: Antagonist activity at human metabotropic glutamate receptor 7 expressed in HEK293 cells assessed as inhibition of glutamate-induced Ca2+ internalization after 1 hr by fluo-4-AM dye based fluorescence assay. The format is functional, cell-based.
Chain of Metabotropic glutamate receptor 7 (Homo sapiens) (Q14831 whole entry): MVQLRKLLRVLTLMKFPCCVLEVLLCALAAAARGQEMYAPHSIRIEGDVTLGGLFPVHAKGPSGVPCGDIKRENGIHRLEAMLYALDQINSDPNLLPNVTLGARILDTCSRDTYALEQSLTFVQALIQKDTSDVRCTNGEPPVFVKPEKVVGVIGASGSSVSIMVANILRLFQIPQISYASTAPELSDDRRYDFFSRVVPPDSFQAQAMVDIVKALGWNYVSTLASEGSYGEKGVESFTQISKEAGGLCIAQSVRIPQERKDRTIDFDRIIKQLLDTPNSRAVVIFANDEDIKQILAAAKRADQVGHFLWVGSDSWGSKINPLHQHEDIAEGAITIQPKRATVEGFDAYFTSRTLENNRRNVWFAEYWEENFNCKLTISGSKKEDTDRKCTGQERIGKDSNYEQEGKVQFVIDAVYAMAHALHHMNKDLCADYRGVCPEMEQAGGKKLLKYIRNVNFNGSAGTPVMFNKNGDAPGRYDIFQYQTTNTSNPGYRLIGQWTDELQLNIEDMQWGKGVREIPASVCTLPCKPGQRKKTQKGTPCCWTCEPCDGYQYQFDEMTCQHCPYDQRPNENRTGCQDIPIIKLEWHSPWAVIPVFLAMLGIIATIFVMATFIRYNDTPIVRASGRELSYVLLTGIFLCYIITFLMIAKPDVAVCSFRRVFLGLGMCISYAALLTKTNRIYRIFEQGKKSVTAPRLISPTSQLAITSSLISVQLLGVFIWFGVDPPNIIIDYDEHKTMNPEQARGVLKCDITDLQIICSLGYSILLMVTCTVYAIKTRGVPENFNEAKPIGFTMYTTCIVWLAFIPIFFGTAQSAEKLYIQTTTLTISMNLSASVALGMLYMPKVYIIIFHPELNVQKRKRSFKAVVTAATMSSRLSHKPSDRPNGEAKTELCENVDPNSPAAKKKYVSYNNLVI
The target of test [22] is Metabotropic glutamate receptor 1 (Homo sapiens) (UniProt Q13255). Put plainly: Antagonist activity at human metabotropic glutamate receptor 1 expressed in HEK293 cells assessed as inhibition of glutamate-induced Ca2+ internalization after 1 hr by fluo-4-AM dye based fluorescence assay. In kind it is functional, cell-based.
For test [23], the target named is Metabotropic glutamate receptor 3 (Homo sapiens) (UniProt Q14832). In words: Antagonist activity at human metabotropic glutamate receptor 3 expressed in HEK293 cells assessed as inhibition of glutamate-induced Ca2+ internalization after 1 hr by fluo-4-AM dye based fluorescence assay. In kind it is functional, cell-based.
For test [24], the target named is Metabotropic glutamate receptor 7 (Homo sapiens) (UniProt Q14831). Put plainly: Agonist activity at human metabotropic glutamate receptor 7 expressed in HEK293 cells assessed as induction of Ca2+ internalization after 1 hr by fluo-4-AM dye based fluorescence assay. The format is functional, cell-based.
Test [25] addresses Metabotropic glutamate receptor 4 (Homo sapiens) (UniProt Q14833). Put plainly: Antagonist activity at human metabotropic glutamate receptor 4 assessed as inhibition of glutamate-induced [35S]GTPgammaS binding preincubated for 30 mins followed by [35S]GTPgammaS addition measured after 30 mins by Topcount scintillation counting method. The format is functional.
For test [26], the target named is T1, Metabotropic glutamate receptor 2. In words: Positive allosteric modulation of human metabotropic glutamate receptor 2 expressed in CHOK1 cells assessed as cellular impedance at 60 nM incubated for 5mins followed by compound washout in presence of endogenous glutamate levels by RTCA. In kind it is cell-based.

Results on 3 compounds are retold here after ChEMBL document CHEMBL4038323, “Discovery and Kinetic Profiling of 7-Aryl-1,2,4-triazolo[4,3-a]pyridines: Positive Allosteric Modulators of the Metabotropic Glutamate Receptor 2” (J Med Chem, 2017).

pEC50, pKd, pKi: −log10 of the molar value. Activity calls are given as the source filed them. The calls are words filed in the database; no cut-off is given here.

On to `FC(F)(F)c1c(-c2ccc(NC3CCOCC3)c(Cl)c2)ccn2c(CC3CC3)nnc12`, for which, in test [1], the outcome was inactive. Besides, the pKi (usually the negative decadic logarithm of the Ki, by convention in mol/L) in test [2] is 8.30. The TIME in test [3] stood at 0.25 h. Besides, the negative-log EC50 (pEC50) in test [4] and in test [9] was 7.73 in each case. Moreover, the K was 0.067 min⁻¹ in test [5] and 1.8 ×10⁷ /M/min in [7]. Moreover, the pKd (commonly the Kd on a negative log10 scale, so that one unit is a factor of ten) in test [6] is 8.42. The EC80 (in general, the concentration needed for an effect of 80%) in [8] is 200 nM.
Regarding `FC(F)(F)c1c(-c2ccc(OC3CCOCC3)c(Cl)c2)ccn2c(CC3CC3)nnc12`, the inhibition entry in test [10], in [16], in test [20], in test [21], in [22] and in test [23] was “inactive” in each case. Moreover, the inhibition result in test [25] was “inactive”. Moreover, the result in [11], in [12], in [13], in test [14], in test [15] and in test [17] was inactive. Further, the outcome in [18], in test [19] and in [24] was inactive. In addition, the pKi in test [2] was 8.28. The TIME in test [3] stood at 0.0683 h. For the same compound, the pEC50 (usually the EC50 on a negative log10 scale, so that one unit is a factor of ten) is 7.42 in [4] and 7.05 in [9]. Further, the K was determined as 0.241 min⁻¹ in test [5] and 2 ×10⁷ /M/min in [7]. In [6], the pKd was 7.91. Also, the EC80 in [8] came out at 600 nM.
As to `O[C@]1(C2CC2)CC[C@H](Nc2ccc(-c3ccn4c(CC5CC5)nnc4c3C(F)(F)F)cc2Cl)CC1`, the pKi in test [2] is 9.05. Moreover, the TIME in [3] came out at 0.825 h. Also, the pEC50 in test [4] is 8.95; in test [9], 7.95. The result in test [26] was Active. The figures for the K in test [5] and in test [7] were 0.02 min⁻¹ and 1.4 ×10⁷ /M/min, respectively. The compound further gave a pKd in test [6] of 8.82. In addition, the EC80 in [8] turned out to be 60 nM.
